This assay addresses T1, Amine oxidase [flavin-containing] B (Bos taurus, UniProt P56560).
T1 sequence (P56560 whole entry): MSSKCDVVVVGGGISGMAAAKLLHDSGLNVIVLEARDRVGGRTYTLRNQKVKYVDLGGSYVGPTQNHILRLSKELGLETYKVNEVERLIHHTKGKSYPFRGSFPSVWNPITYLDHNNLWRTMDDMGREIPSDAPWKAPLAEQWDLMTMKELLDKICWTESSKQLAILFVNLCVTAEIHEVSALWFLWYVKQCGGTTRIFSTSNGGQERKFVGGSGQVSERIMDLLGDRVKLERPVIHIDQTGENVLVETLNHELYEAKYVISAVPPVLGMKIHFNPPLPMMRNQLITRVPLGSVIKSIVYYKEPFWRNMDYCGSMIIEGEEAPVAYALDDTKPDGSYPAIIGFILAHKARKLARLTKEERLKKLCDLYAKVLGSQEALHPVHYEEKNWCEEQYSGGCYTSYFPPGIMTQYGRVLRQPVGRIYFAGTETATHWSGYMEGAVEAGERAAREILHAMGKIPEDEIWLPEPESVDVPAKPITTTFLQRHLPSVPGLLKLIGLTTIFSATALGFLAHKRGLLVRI
Kind of assay: Kinetic constant for inactivation of MAO B from replot of half-lives of inactivation. Conditions: for kinact: cattle. The method, boiled down: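 Bovine liver MAO-B (specific activity 4–6 units/mg) preincubated at 25 °C with inactivator hydrochloride at various concentrations, or none (control), in 100 mM potassium phosphate pH 7.40 with 2.0 mM glutathione. Aliquots taken periodically and assayed with 0.50 mM cinnamylamine in 100 mM Tris pH 9.0, 25 °C. Activity corrected against control. KI and kinact obtained by Kitz–Wilson replot of inactivation half-lives.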

This note sets out measurements from ChEMBL document CHEMBL1126900, “Transformation of heterocyclic reversible monoamine oxidase-B inactivators into irreversible inactivators by N-methylation” (J Med Chem, 1993).

The term kinact denotes the maximal first-order rate at which the target is inactivated. Turning to `NCC1CN(c2ccc(OCc3cccc(Cl)c3)cc2)C(=O)O1` (stereo unspecified), the Ki was 0.067 mM and the maximal inactivation rate constant (kinact) was 0.00233 s⁻¹.
On the same counts, the results for `COc1ccc(N2CC(CN(C)C)CC2=O)cc1` (stereo unspecified) are 300 mM and 5.83e-05 s⁻¹.
With `COc1ccc([C@H]2C[C@@H](CN(C)C)OC2=O)cc1`, the Ki came to 200 mM and the inactivation rate constant (kinact) was 0.000283 s⁻¹.
On the same counts, the results for `CNCC1CN(c2ccc(OC)cc2)C(=O)O1` (stereo unspecified) are 4.7 mM and 3.17e-05 s⁻¹.
Take `COc1ccc(N2CC(CN)OC2=O)cc1` (stereo unspecified): the kinact was 1.33e-05 s⁻¹.
In the case of `CNCC1CC(=O)N(c2ccc(OC)cc2)C1` (stereo unspecified), the Ki is 50 mM and the maximal inactivation rate constant (kinact) is 5.83e-05 s⁻¹.
On the same counts, the results for `COc1ccc(N2CC(CN(C)C)OC2=O)cc1` (stereo unspecified) are 13.3 mM and 5e-05 s⁻¹.
On the same counts, the results for `COc1ccc(N2CC(CN)CC2=O)cc1` (stereo unspecified) are 6.7 mM and 1.12e-05 s⁻¹.
On the same counts, the results for `CNCC1CN(c2ccc(OCc3cccc(Cl)c3)cc2)C(=O)O1` (stereo unspecified) are 0.2 mM and 0.000417 s⁻¹.
As to `COc1ccc(C2CC(CN)OC2=O)cc1` (stereo unspecified), the Ki is 6.7 mM and the inactivation rate constant (kinact) was 7.33e-05 s⁻¹.
On to `CN(C)CC1CN(c2ccc(OCc3cccc(Cl)c3)cc2)C(=O)O1` (stereo unspecified), for which the Ki came to 0.5 mM and the kinact is 0.00137 s⁻¹.
